# Laboratory results from ChEMBL document CHEMBL1165950, “Design and synthesis of new potent anticancer pyrazoles with high FLT3 kinase inhibitory selectivity” (Bioorg Med Chem, 2010).
# Key:
# Type in all cases: functional
# [1] = Cytotoxicity against human […] cells assessed as cell growth at 10 uM; settings: read-out: Activity
# How it was run: (§1)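 NCI-60 screen: cells grown in RPMI 1640 with 5% FBS and 2 mM L-glutamine, plated at 5000–40,000 cells/well according to doubling time, and preincubated 24 h at 37 °C, 5% CO2. The single 10 µM dose (DMSO stock) was added, then incubated 48 h. Cells were TCA-fixed and stained with 0.4% SRB, read at 515 nm, and growth % calculated against time-zero and control plates.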
# T47D = test: Cytotoxicity against human T47D cells assessed as cell growth at 10 uM; settings: read-out: Activity; how it was run: as §1
# EKVX = test: Cytotoxicity against human EKVX cells assessed as cell growth at 10 uM; settings: read-out: Activity
# How it was run: (§2)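 Single-dose NCI-60 screen at 10 µM. Cells were grown in RPMI 1640 with 5% FBS and 2 mM L-glutamine, then treated for 48 h at 37 °C. Protein was measured by SRB staining with absorbance at 515 nm. Percentage growth was recorded, and inhibition percentage was calculated as 100 minus growth percentage.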
# CAKI-1 = test: Cytotoxicity against human Caki1 cells assessed as cell growth at 10 uM; settings: read-out: Activity; how it was run: as §2
# MOLT-4 = test: Cytotoxicity against human MOLT4 cells assessed as cell growth at 10 uM; settings: read-out: Activity; how it was run: as §1
# UACC-257 = test: Cytotoxicity against human UACC257 cells assessed as cell growth at 10 uM; settings: read-out: Activity; how it was run: as §1
# MCF7 = test: Cytotoxicity against human MCF7 cells assessed as cell growth at 10 uM; settings: read-out: Activity; how it was run: as §1
# NCI/ADR-RES = test: Cytotoxicity against human NCI/ADR-RES cells assessed as cell growth at 10 uM; settings: read-out: Activity; how it was run: as §1
# OVCAR-3 = test: Cytotoxicity against human OVCAR-3 cells assessed as cell growth at 10 uM; settings: read-out: Activity; how it was run: as §1
# OVCAR-8 = test: Cytotoxicity against human OVCAR8 cells assessed as cell growth at 10 uM; settings: read-out: Activity; how it was run: as §1
# CCRF-CEM = test: Cytotoxicity against human CCRF-CEM cells assessed as cell growth at 10 uM; settings: read-out: Activity; how it was run: as §2
# SNB-75 = test: Cytotoxicity against human SNB75 cells assessed as cell growth at 10 uM; settings: read-out: Activity; how it was run: as §1
# ACHN = test: Cytotoxicity against human ACHN cells assessed as cell growth at 10 uM; settings: read-out: Activity; how it was run: as §2
# SNB-19 = test: Cytotoxicity against human SNB19 cells assessed as cell growth at 10 uM; settings: read-out: Activity; how it was run: as §1
# OVCAR-4 = test: Cytotoxicity against human OVCAR4 cells assessed as cell growth at 10 uM; settings: read-out: Activity; how it was run: as §1
# HL-60(TB) = test: Cytotoxicity against human HL-60(TB) cells assessed as cell growth at 10 uM; settings: read-out: Activity
# How it was run: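 NCI 60-cell panel screen at a single concentration of 10 µM. Cells are grown in RPMI 1640 with 5% FBS and 2 mM L-glutamine and read by SRB protein staining at 515 nm. Percent growth is measured relative to time-zero and untreated controls; inhibition % is 100 minus growth %.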
# UO-31 = test: Cytotoxicity against human UO31 cells assessed as cell growth at 10 uM; settings: read-out: Activity; how it was run: as §1
# COLO 205 = test: Cytotoxicity against human COLO205 cells assessed as cell growth at 10 uM; settings: read-out: Activity; how it was run: as §2
# SK-MEL-5 = test: Cytotoxicity against human SK-MEL-5 cells assessed as cell growth at 10 uM; settings: read-out: Activity; how it was run: as §1
# SR = test: Cytotoxicity against human SR cells assessed as cell growth at 10 uM; settings: read-out: Activity; how it was run: as §1
# [2] = Growth inhibition of human NCI60 cells at 10 uM after 48 hrs by sulforhodamine B assay relative to control; settings: NCI60, 48 h, read-out: GI
# How it was run: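 Single-dose NCI screen at 10 µM across the 60-line panel, 48 h exposure at 37 °C after a 24 h preincubation. Adherent cells were fixed with cold TCA and stained with 0.4% SRB, and absorbance was read at 515 nm. Inhibition % was taken as 100 minus growth %, and the mean across all lines was reported.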
# SF-268 = test: Cytotoxicity against human SF268 cells assessed as cell growth at 10 uM; settings: read-out: Activity; how it was run: as §1
# MDA-MB-468 = test: Cytotoxicity against human MDA-MB-468 cells assessed as cell growth at 10 uM; settings: read-out: Activity; how it was run: as §1
# NCI-H322M = test: Cytotoxicity against human NCI-H322M cells assessed as cell growth at 10 uM; settings: read-out: Activity; how it was run: as §1
# KM12 = test: Cytotoxicity against human KM12 cells assessed as cell growth at 10 uM; settings: read-out: Activity; how it was run: as §1
# M14 = test: Cytotoxicity against human M14 cells assessed as cell growth at 10 uM; settings: read-out: Activity; how it was run: as §1
# NCI-H460 = test: Cytotoxicity against human NCI-H460 cells assessed as cell growth at 10 uM; settings: read-out: Activity; how it was run: as §1
# SF-539 = test: Cytotoxicity against human SF539 cells assessed as cell growth at 10 uM; settings: read-out: Activity; how it was run: as §1
# 786-0 = test: Cytotoxicity against human 786-0 cells assessed as cell growth at 10 uM; settings: read-out: Activity; how it was run: as §2
# [3] = Cytotoxicity against human Hs 578T cells assessed as cell growth at 10 uM; settings: read-out: Activity; how it was run: as §2
# HOP-92 = test: Cytotoxicity against human HOP92 cells assessed as cell growth at 10 uM; settings: read-out: Activity; how it was run: as §2
# LOX IMVI = test: Cytotoxicity against human LOXIMVI cells assessed as cell growth at 10 uM; settings: read-out: Activity; how it was run: as §1
# IGROV-1 = test: Cytotoxicity against human IGROV1 cells assessed as cell growth at 10 uM; settings: read-out: Activity; how it was run: as §2
# SK-MEL-28 = test: Cytotoxicity against human SK-MEL-28 cells assessed as cell growth at 10 uM; settings: read-out: Activity; how it was run: as §1
# HCT-15 = test: Cytotoxicity against human HCT15 cells assessed as cell growth at 10 uM; settings: read-out: Activity; how it was run: as §2
# NCI-H226 = test: Cytotoxicity against human NCI-H226 cells assessed as cell growth at 10 uM; settings: read-out: Activity; how it was run: as §1
# SF-295 = test: Cytotoxicity against human SF295 cells assessed as cell growth at 10 uM; settings: read-out: Activity; how it was run: as §1
# A498 = test: Cytotoxicity against human A498 cells assessed as cell growth at 10 uM; settings: read-out: Activity; how it was run: as §2
# SK-MEL-2 = test: Cytotoxicity against human SK-MEL-2 cells assessed as cell growth at 10 uM; settings: read-out: Activity; how it was run: as §1
# PC-3 = test: Cytotoxicity against human PC3 cells assessed as cell growth at 10 uM; settings: read-out: Activity; how it was run: as §1
# SW-620 = test: Cytotoxicity against human SW620 cells assessed as cell growth at 10 uM; settings: read-out: Activity; how it was run: as §1
# HCT-116 = test: Cytotoxicity against human HCT116 cells assessed as cell growth at 10 uM; settings: read-out: Activity; how it was run: as §2
# HT-29 = test: Cytotoxicity against human HT-29 cells assessed as cell growth at 10 uM; settings: read-out: Activity; how it was run: as §2
# HCC 2998 = test: Cytotoxicity against human HCC2998 cells assessed as cell growth at 10 uM; settings: read-out: Activity; how it was run: as §2
# MDA-MB-435 = test: Cytotoxicity against human MDA-MB-435 cells assessed as cell growth at 10 uM; settings: read-out: Activity; how it was run: as §1
# TK-10 = test: Cytotoxicity against human TK10 cells assessed as cell growth at 10 uM; settings: read-out: Activity; how it was run: as §1
# DU-145 = test: Cytotoxicity against human DU145 cells assessed as cell growth at 10 uM; settings: read-out: Activity; how it was run: as §2
# Malme-3M = test: Cytotoxicity against human MALME-3M cells assessed as cell growth at 10 uM; settings: read-out: Activity; how it was run: as §1
# UACC-62 = test: Cytotoxicity against human UACC62 cells assessed as cell growth at 10 uM; settings: read-out: Activity; how it was run: as §1
# U-251 = test: Cytotoxicity against human U251 cells assessed as cell growth at 10 uM; settings: read-out: Activity; how it was run: as §1
# K562 = test: Cytotoxicity against human K562 cells assessed as cell growth at 10 uM; settings: read-out: Activity; how it was run: as §2
# A549 = test: Cytotoxicity against human A549 cells assessed as cell growth at 10 uM; settings: read-out: Activity; how it was run: as §2
# NCI-H522 = test: Cytotoxicity against human NCI-H522 cells assessed as cell growth at 10 uM; settings: read-out: Activity; how it was run: as §1
# MDA-MB-231 = test: Cytotoxicity against human MDA-MB-231 cells assessed as cell growth at 10 uM; settings: read-out: Activity; how it was run: as §1
# OVCAR-5 = test: Cytotoxicity against human OVCAR5 cells assessed as cell growth at 10 uM; settings: read-out: Activity; how it was run: as §1
# RXF 393 = test: Cytotoxicity against human RXF393 cells assessed as cell growth at 10 uM; settings: read-out: Activity; how it was run: as §1
# BT-549 = test: Cytotoxicity against human BT549 cells assessed as cell growth at 10 uM; settings: read-out: Activity; how it was run: as §2
# SK-OV-3 = test: Cytotoxicity against human SKOV3 cells assessed as cell growth at 10 uM; settings: read-out: Activity; how it was run: as §1
# HOP-62 = test: Cytotoxicity against human HOP62 cells assessed as cell growth at 10 uM; settings: read-out: Activity; how it was run: as §2
# NCI-H23 = test: Cytotoxicity against human NCI-H23 cells assessed as cell growth at 10 uM; settings: read-out: Activity; how it was run: as §1
# SN12C = test: Cytotoxicity against human SN12C cells assessed as cell growth at 10 uM; settings: read-out: Activity; how it was run: as §1
compound,measurement,setting,value
Cc1cc(O)cc(-c2nn(CC#N)cc2-c2ccnc(-c3ccccc3)c2)c1,growth at 10 µM,[1],84.5%
same,growth at 10 µM,T47D,59.2%
same,growth at 10 µM,EKVX,101%
same,growth at 10 µM,CAKI-1,82.4%
same,growth at 10 µM,MOLT-4,71%
same,growth at 10 µM,UACC-257,95.6%
same,growth at 10 µM,MCF7,53.8%
same,growth at 10 µM,NCI/ADR-RES,66.7%
same,growth at 10 µM,OVCAR-3,107%
same,growth at 10 µM,OVCAR-8,70.2%
same,growth at 10 µM,CCRF-CEM,85.8%
same,growth at 10 µM,SNB-75,43.2%
same,growth at 10 µM,ACHN,74.4%
same,growth at 10 µM,SNB-19,87%
same,growth at 10 µM,OVCAR-4,77.7%
same,growth at 10 µM,HL-60(TB),78.4%
same,growth at 10 µM,UO-31,64.5%
same,growth at 10 µM,COLO 205,108%
same,growth at 10 µM,SK-MEL-5,75.4%
same,growth at 10 µM,SR,80.3%
same,inhibition of growth at 10 µM,[2],16.4%
same,growth at 10 µM,SF-268,99.6%
same,growth at 10 µM,MDA-MB-468,61.8%
same,growth at 10 µM,NCI-H322M,116%
same,growth at 10 µM,KM12,97.2%
same,growth at 10 µM,M14,81.3%
same,growth at 10 µM,NCI-H460,93.3%
same,growth at 10 µM,SF-539,83.5%
same,growth at 10 µM,786-0,67%
same,growth at 10 µM,[3],84.6%
same,growth at 10 µM,HOP-92,57.3%
same,growth at 10 µM,LOX IMVI,95.6%
same,growth at 10 µM,IGROV-1,72%
same,growth at 10 µM,SK-MEL-28,85.2%
same,growth at 10 µM,HCT-15,54%
same,growth at 10 µM,NCI-H226,77.7%
same,growth at 10 µM,SF-295,99.2%
same,growth at 10 µM,A498,84.3%
same,growth at 10 µM,SK-MEL-2,86.1%
same,growth at 10 µM,PC-3,88.7%
same,growth at 10 µM,SW-620,87.6%
same,growth at 10 µM,HCT-116,59.1%
same,growth at 10 µM,HT-29,61.9%
same,growth at 10 µM,HCC 2998,89.2%
same,growth at 10 µM,MDA-MB-435,97.8%
same,growth at 10 µM,TK-10,84.2%
same,growth at 10 µM,DU-145,103%
same,growth at 10 µM,Malme-3M,133%
same,growth at 10 µM,UACC-62,59.8%
same,growth at 10 µM,U-251,87.4%
same,growth at 10 µM,K562,71.5%
same,growth at 10 µM,A549,85.5%
same,growth at 10 µM,NCI-H522,57.2%
same,growth at 10 µM,MDA-MB-231,80.7%
same,growth at 10 µM,OVCAR-5,93.2%
same,growth at 10 µM,RXF 393,151%
same,growth at 10 µM,BT-549,93.5%
same,growth at 10 µM,SK-OV-3,84.6%
same,growth at 10 µM,HOP-62,92.7%
same,growth at 10 µM,NCI-H23,93.5%
same,growth at 10 µM,SN12C,77.6%
